Measurements from ChEMBL document CHEMBL1158766, “Sesquiterpenoids from Saussurea laniceps” (2005).

Assay: Inhibition of concanavalin A-induced mouse T cell proliferation assessed as [3H]TdR incorporation at 0.1 uM
Type: functional
Procedure, shortened: (§1)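 Mouse spleen cells (4 × 10^6/well) were stimulated with ConA at 5 µg/mL alongside compound at 1 × 10^-7 to 1 × 10^-4 M, then cultured for 48 h at 37 °C in 5% CO2. [3H]TdR (0.25 µCi/well) was added for the final 6 h, and uptake was read by liquid scintillation counting. Counts are means ± SD from three independent experiments, compared with controls by Student t-test.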

Going from `C=C(C)C(=O)O[C@H]1CC(=C)[C@@H]2C[C@@H](O)C(=C)[C@@H]2[C@H]2OC(=O)[C@@H](C)[C@@H]21` to `C=C(CO)C(=O)O[C@H]1CC(=C)[C@@H]2C[C@@H](O)C(=C)[C@@H]2[C@H]2OC(=O)[C@@H](C)[C@@H]21`, the Activity rises from 33800 cpm to 46300 cpm.

`C=C1C[C@H](O)C[C@]2(C)CC[C@@](O)(C(=C)CO)C[C@@H]12` showed an Activity of 39800 cpm.

Assay: Inhibition of concanavalin A-induced mouse T cell proliferation assessed as [3H]TdR incorporation at 1 uM
Type: functional
Procedure, shortened: as §1

Compared with `C=C(C)C(=O)O[C@H]1CC(=C)[C@@H]2C[C@@H](O)C(=C)[C@@H]2[C@H]2OC(=O)[C@@H](C)[C@@H]21`, `C=C(CO)C(=O)O[C@H]1CC(=C)[C@@H]2C[C@@H](O)C(=C)[C@@H]2[C@H]2OC(=O)[C@@H](C)[C@@H]21` is higher in Activity: 36100 cpm for the first, 43800 cpm for the second.

For `C=C1C[C@H](O)C[C@]2(C)CC[C@@](O)(C(=C)CO)C[C@@H]12`, the Activity was 31500 cpm.

Assay: Inhibition of concanavalin A-induced mouse T cell proliferation assessed as [3H]TdR incorporation at 10 uM
Type: functional
Procedure, shortened: as §1

Compared with `C=C(C)C(=O)O[C@H]1CC(=C)[C@@H]2C[C@@H](O)C(=C)[C@@H]2[C@H]2OC(=O)[C@@H](C)[C@@H]21`, `C=C(CO)C(=O)O[C@H]1CC(=C)[C@@H]2C[C@@H](O)C(=C)[C@@H]2[C@H]2OC(=O)[C@@H](C)[C@@H]21` is lower in Activity: 30600 cpm for the first, 13400 cpm for the second.

With `C=C1C[C@H](O)C[C@]2(C)CC[C@@](O)(C(=C)CO)C[C@@H]12` the Activity was 28300 cpm.

Assay: Inhibition of concanavalin A-induced mouse T cell proliferation assessed as [3H]TdR incorporation at 100 uM
Type: functional
Procedure, shortened: as §1

Going from `C=C(C)C(=O)O[C@H]1CC(=C)[C@@H]2C[C@@H](O)C(=C)[C@@H]2[C@H]2OC(=O)[C@@H](C)[C@@H]21` to `C=C(CO)C(=O)O[C@H]1CC(=C)[C@@H]2C[C@@H](O)C(=C)[C@@H]2[C@H]2OC(=O)[C@@H](C)[C@@H]21`, the Activity falls from 40 cpm to 30 cpm.

In the case of `C=C1C[C@H](O)C[C@]2(C)CC[C@@](O)(C(=C)CO)C[C@@H]12`, the Activity is reported as 12100 cpm.

Assay: Inhibition of lipopolysaccharide-induced mouse B cell proliferation assessed as [3H]TdR incorporation at 1 uM

First: C=C(C)C(=O)O[C@H]1CC(=C)[C@@H]2C[C@@H](O)C(=C)[C@@H]2[C@H]2OC(=O)[C@@H](C)[C@@H]21
Second: C=C(CO)C(=O)O[C@H]1CC(=C)[C@@H]2C[C@@H](O)C(=C)[C@@H]2[C@H]2OC(=O)[C@@H](C)[C@@H]21
The Activity of the first is higher: 31100 cpm for the first, 29800 cpm for the second.

`C=C1C[C@H](O)C[C@]2(C)CC[C@@](O)(C(=C)CO)C[C@@H]12` gave an Activity of 33600 cpm.

Assay: Inhibition of lipopolysaccharide-induced mouse B cell proliferation assessed as [3H]TdR incorporation at 10 uM

First: C=C(C)C(=O)O[C@H]1CC(=C)[C@@H]2C[C@@H](O)C(=C)[C@@H]2[C@H]2OC(=O)[C@@H](C)[C@@H]21
Second: C=C(CO)C(=O)O[C@H]1CC(=C)[C@@H]2C[C@@H](O)C(=C)[C@@H]2[C@H]2OC(=O)[C@@H](C)[C@@H]21
The Activity of the first is lower: 20600 cpm for the first, 34900 cpm for the second.

Compound `C=C1C[C@H](O)C[C@]2(C)CC[C@@](O)(C(=C)CO)C[C@@H]12` has an Activity of 30.8 cpm.

Assay: Inhibition of lipopolysaccharide-induced mouse B cell proliferation assessed as [3H]TdR incorporation at 0.1 uM

Compared with `C=C(C)C(=O)O[C@H]1CC(=C)[C@@H]2C[C@@H](O)C(=C)[C@@H]2[C@H]2OC(=O)[C@@H](C)[C@@H]21`, `C=C(CO)C(=O)O[C@H]1CC(=C)[C@@H]2C[C@@H](O)C(=C)[C@@H]2[C@H]2OC(=O)[C@@H](C)[C@@H]21` is lower in Activity: 34800 cpm for the first, 24300 cpm for the second.

Work on `C=C1C[C@H](O)C[C@]2(C)CC[C@@](O)(C(=C)CO)C[C@@H]12` yielded an Activity of 36100 cpm.

Assay: Inhibition of lipopolysaccharide-induced mouse B cell proliferation assessed as [3H]TdR incorporation at 100 uM

Going from `C=C(C)C(=O)O[C@H]1CC(=C)[C@@H]2C[C@@H](O)C(=C)[C@@H]2[C@H]2OC(=O)[C@@H](C)[C@@H]21` to `C=C(CO)C(=O)O[C@H]1CC(=C)[C@@H]2C[C@@H](O)C(=C)[C@@H]2[C@H]2OC(=O)[C@@H](C)[C@@H]21`, the Activity falls from 80 cpm to 30 cpm.

`C=C1C[C@H](O)C[C@]2(C)CC[C@@](O)(C(=C)CO)C[C@@H]12` showed an Activity of 17200 cpm.
